From ChEMBL document CHEMBL1124112, “Indoline analogues of idazoxan: potent alpha 2-antagonists and alpha 1-agonists” (J Med Chem, 1988)

Key:
[1] = test system: Adrenergic receptor alpha-2 (Rattus norvegicus); assay: Agonism at alpha-2 adrenergic receptor, determined as dose required to produce a two fold shift of the cumulative dose-response curve to UK-14304 on the twitch response in rat vas deferens.
[2] = target: Adrenergic receptor alpha-2 (Rattus norvegicus) (UniProt P22086+P19328+P22909); assay: Antagonism at alpha-2 adrenergic receptor, determined as dose required to produce a two fold shift of the dose-response curve to UK-14304 on the twitch response in rat vas deferens; assay type: functional, tissue-based
Outline: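 Pithed rats, iv. Antagonist given before a cumulative dose-response curve to UK-14,304 on the vas deferens twitch response. DR2 is the antagonist dose (μg/kg) giving a twofold shift of the curve. Separate groups of rats (n = 4-6).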

[3] = target: T1, Adrenergic receptor alpha-2 (Rattus norvegicus, UniProt P22086+P19328+P22909); assay: Inhibition of saturable binding of [3H]idazoxan to alpha2-site in rat cerebral cortical membranes.; assay type: cell membranes, Membrane
T1 sequence (P22086 whole entry): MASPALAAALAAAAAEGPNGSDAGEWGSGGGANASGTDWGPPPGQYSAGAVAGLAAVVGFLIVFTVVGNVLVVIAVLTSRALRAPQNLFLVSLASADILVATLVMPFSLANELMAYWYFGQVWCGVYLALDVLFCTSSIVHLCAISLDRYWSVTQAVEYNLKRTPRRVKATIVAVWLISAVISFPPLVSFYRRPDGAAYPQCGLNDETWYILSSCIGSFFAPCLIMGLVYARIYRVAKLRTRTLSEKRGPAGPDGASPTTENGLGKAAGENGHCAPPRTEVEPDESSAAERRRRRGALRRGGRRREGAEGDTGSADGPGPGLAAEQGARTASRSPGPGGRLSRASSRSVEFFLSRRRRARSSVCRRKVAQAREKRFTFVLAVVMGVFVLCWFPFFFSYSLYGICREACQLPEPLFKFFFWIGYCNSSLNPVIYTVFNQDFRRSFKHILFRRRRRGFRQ
T1 sequence (P19328 whole entry): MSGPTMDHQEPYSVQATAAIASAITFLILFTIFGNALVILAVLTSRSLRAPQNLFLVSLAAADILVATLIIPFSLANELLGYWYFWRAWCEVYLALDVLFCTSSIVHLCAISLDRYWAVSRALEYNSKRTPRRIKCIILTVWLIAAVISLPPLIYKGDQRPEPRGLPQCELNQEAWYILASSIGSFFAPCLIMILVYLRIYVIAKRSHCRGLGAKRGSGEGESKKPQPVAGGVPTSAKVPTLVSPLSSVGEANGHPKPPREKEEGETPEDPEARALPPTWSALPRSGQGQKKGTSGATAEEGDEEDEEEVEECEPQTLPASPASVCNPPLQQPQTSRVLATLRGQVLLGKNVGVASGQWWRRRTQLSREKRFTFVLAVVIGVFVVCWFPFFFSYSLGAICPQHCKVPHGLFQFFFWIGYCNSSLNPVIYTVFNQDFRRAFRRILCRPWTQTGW
T1 sequence (P22909 whole entry): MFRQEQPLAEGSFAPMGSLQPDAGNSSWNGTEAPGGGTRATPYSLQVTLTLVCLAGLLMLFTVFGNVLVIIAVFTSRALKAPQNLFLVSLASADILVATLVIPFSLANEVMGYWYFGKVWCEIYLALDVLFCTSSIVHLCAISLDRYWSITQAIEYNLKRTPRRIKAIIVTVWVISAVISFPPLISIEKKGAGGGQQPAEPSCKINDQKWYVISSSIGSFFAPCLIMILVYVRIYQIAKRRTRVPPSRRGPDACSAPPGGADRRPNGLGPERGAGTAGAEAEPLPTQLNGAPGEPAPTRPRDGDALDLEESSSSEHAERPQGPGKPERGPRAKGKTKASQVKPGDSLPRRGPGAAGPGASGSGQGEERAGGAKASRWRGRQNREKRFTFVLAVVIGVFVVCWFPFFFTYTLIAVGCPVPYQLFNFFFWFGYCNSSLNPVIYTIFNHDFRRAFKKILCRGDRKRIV

[4] = target: Adrenergic receptor alpha-1 (Rattus norvegicus) (UniProt P15823+P23944+P43140); assay: Agonism at alpha-1 adrenergic receptor, determined as the dose required to produce a two fold shift of the cirazoline on diastolic blood pressure.; assay type: functional, tissue-based; details: Artery
Rattus norvegicus [5] = assay: In vivo ED40 is the raising diastolic blood pressure by 40 mm Hg in pithed rats. (postjunctional); assay type: functional; details: Artery
Outline: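 Pithed rats, compound given iv in cumulative doses. ED40 is the dose (μg/kg) raising diastolic blood pressure by 40 mmHg. Separate groups of rats (n = 4-6).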

[6] = target: T2, Adrenergic receptor alpha-1 (Rattus norvegicus, UniProt P15823+P23944+P43140); assay: Inhibition of saturable binding of [3H]prazosin to alpha-1 adrenergic receptor site in rat cerebral cortical membranes.; assay type: cell membranes, Membrane
T2 sequence (P15823 whole entry): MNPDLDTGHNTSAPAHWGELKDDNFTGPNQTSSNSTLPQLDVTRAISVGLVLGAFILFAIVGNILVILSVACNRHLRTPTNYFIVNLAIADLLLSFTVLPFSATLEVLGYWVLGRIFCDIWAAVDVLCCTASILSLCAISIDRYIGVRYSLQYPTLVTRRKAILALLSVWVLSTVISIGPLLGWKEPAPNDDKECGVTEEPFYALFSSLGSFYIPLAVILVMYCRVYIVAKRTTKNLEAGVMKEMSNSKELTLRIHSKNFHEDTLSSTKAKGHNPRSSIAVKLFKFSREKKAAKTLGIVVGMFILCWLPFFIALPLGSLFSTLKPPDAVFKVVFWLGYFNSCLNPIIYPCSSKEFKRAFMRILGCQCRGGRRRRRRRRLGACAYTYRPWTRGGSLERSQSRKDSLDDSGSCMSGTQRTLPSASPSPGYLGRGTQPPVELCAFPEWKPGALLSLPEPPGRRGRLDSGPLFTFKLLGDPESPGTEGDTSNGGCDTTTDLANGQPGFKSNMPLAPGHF
T2 sequence (P23944 whole entry): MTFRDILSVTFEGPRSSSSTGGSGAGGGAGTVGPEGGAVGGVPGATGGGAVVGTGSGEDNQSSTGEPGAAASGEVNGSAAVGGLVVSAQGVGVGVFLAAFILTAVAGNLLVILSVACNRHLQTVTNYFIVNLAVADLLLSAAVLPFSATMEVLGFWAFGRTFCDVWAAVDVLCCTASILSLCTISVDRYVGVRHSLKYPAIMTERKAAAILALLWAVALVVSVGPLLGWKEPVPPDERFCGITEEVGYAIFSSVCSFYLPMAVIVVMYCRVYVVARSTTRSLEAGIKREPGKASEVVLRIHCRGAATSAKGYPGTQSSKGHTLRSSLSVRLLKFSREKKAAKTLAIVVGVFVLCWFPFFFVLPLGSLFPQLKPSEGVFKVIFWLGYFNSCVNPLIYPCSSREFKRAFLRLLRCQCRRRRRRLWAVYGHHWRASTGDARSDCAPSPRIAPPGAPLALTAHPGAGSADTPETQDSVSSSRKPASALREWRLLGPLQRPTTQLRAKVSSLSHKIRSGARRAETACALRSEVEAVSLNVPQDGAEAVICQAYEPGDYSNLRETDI
T2 sequence (P43140 whole entry): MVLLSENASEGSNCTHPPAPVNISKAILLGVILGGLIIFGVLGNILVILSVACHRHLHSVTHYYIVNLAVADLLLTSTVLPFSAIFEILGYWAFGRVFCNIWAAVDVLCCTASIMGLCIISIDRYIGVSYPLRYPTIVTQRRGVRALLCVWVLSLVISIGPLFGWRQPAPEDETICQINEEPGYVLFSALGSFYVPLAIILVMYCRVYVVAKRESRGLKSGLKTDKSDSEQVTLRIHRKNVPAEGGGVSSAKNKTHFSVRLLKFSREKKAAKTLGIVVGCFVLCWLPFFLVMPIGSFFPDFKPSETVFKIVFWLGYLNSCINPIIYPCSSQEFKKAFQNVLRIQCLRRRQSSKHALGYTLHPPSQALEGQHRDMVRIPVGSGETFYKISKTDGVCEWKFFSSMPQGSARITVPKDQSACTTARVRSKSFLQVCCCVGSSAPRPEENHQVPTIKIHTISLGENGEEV

Rattus norvegicus [7] = assay: In vivo dose required to inhibit vas deferens contraction by 25% after pretreatment with prazosin in pithed rats. (prejunctional); ant- antagonist; assay type: functional, organism-based; details: filed as antagonist
Outline: (§1)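 Pithed rats pretreated with prazosin (1 mg/kg). Compound given iv in cumulative doses. ED25 is the dose (μg/kg) inhibiting vas deferens contraction by 25%. Separate groups of rats (n = 4-6).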

Rattus norvegicus [8] = assay: In vivo antagonist dose producing two fold shift of UK-14,304 in pithed rats. (prejunctional)
Rattus norvegicus [9] = assay: In vivo antagonist dose producing two fold shift of cirazoline in pithed rats. (postjunctional);AG- agonist; assay type: functional, organism-based; details: filed as agonist
Outline: (§2)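 Pithed rats, iv. Antagonist given before a cumulative dose-response curve to cirazoline on diastolic blood pressure. DR2 is the antagonist dose (μg/kg) giving a twofold rightward shift. Separate groups of rats (n = 4-6).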

Rattus norvegicus [10] = assay: In vivo antagonist dose producing two fold shift of cirazoline in pithed rats. (postjunctional); AG- agonist; assay type: functional, organism-based; details: filed as agonist
Outline: as §2

[11] = target: T2, Adrenergic receptor alpha-1; assay: Inhibition of saturable binding of [3H]prazosin to alpha1-site in rat cerebral cortical membranes.; assay type: cell membranes, Membrane
Rattus norvegicus [12] = assay: In vivo dose required to inhibit vas deferens contraction by 25% after pretreatment with prazosin in pithed rats. (prejunctional); assay type: functional
Outline: as §1

Rattus norvegicus [13] = assay: In vivo antagonist dose producing two fold shift of cirazoline in pithed rats. […]; assay type: functional
Rattus norvegicus [14] = assay: In vivo antagonist dose producing two fold shift of cirazoline in pithed rats. (postjunctional); assay type: functional
Outline: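 Pithed rats, separate groups (n = 4-6). Cirazoline cumulative dose-response on diastolic blood pressure (postjunctional α1) was recorded with and without antagonist given iv. The antagonist dose (μg/kg, iv) giving a twofold rightward shift of the cirazoline curve was reported as DR2.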

Rattus norvegicus [15] = assay: In vivo antagonist dose producing two fold shift of cirazoline in pithed rats. (postjunctional)

`CN1c2cccc(Cl)c2CC1C1=NCCN1.Cl` (centres undefined) was tested, and the Prejunctional agonist potency [1] was 0.29, the Prejunctional antagonist potency [2] was 10 and the Ki [3] was 0.16 nM. The Postjunctional agonist potency [4] was 17, the ED40 (Rattus norvegicus [5]) was 0.2 µg/kg and the Ki [6] was 13.1 nM. For the same compound, the ED25 (Rattus norvegicus [7]) was “Antagonist”, the DR2 (Rattus norvegicus [8]) was 0.0024 mg/kg and the ED40 (Rattus norvegicus [9]) was “Agonist”.
With `CCCN1c2ccccc2CC1C1=NCCN1` (centres undefined) the Prejunctional agonist potency [1] was 0, the Prejunctional antagonist potency [2] was 3.2 and the Ki [3] was 0.96 nM. For the same compound, the ED40 (Rattus norvegicus [10]) was “Agonist”, the Postjunctional agonist potency [4] was 3.9 and the Ki [11] was 3.7 nM. For the same compound, the ED40 (Rattus norvegicus [5]) was 3.8 µg/kg, the ED25 (Rattus norvegicus [7]) was “Antagonist” and the DR2 (Rattus norvegicus [8]) was 0.0071 mg/kg.
Compound `CN1c2ccccc2CC1C1=NCCN1` (centres undefined) has a Prejunctional agonist potency [1] of 0.77, a Prejunctional antagonist potency [2] of 5.5 and a Ki [3] of 0.69 nM. For the same compound, the ED25 (Rattus norvegicus [12]) was 4.1 µg/kg, the Postjunctional agonist potency [4] was 3.8 and the ED40 (Rattus norvegicus [13]) was 3.7 µg/kg. For the same compound, the ED40 (Rattus norvegicus [5]) was 0.5 µg/kg, the Ki [6] was 3.86 nM and the ED40 (Rattus norvegicus [9]) was “Agonist”.
`CCN1c2cccc(Cl)c2CC1C1=NCCN1` (centres undefined) gave a Prejunctional agonist potency [1] of 0.51, a Prejunctional antagonist potency [2] of 8 and a Ki [3] of 0.42 nM. For the same compound, the ED40 (Rattus norvegicus [10]) was “Agonist”, the Postjunctional agonist potency [4] was 4.4 and the Ki [11] was 1.9 nM. For the same compound, the ED40 (Rattus norvegicus [5]) was 0.8 µg/kg, the ED25 (Rattus norvegicus [7]) was “Antagonist” and the DR2 (Rattus norvegicus [8]) was 0.0015 mg/kg.
`COc1cc2nc(N3CCN(C(=O)c4ccco4)CC3)nc(N)c2cc1OC` [PRAZOSIN] showed a DR2 (Rattus norvegicus [14]) of 0.0094 mg/kg and a DR2 (Rattus norvegicus [8]) of 5.44 mg/kg.
With `c1ccc2c(c1)OCC(C1=NCCN1)O2` (centres undefined) [IDAZOXAN] the DR2 (Rattus norvegicus [15]) was 1.43 mg/kg, the ED40 (Rattus norvegicus [5]) was 65.5 µg/kg and the DR2 (Rattus norvegicus [8]) was 0.0202 mg/kg.
For `CCN1c2ccccc2CC1C1=NCCN1` (centres undefined), the Prejunctional agonist potency [1] was 0, the Prejunctional antagonist potency [2] was 9.1 and the Ki [3] was 0.24 nM. The ED40 (Rattus norvegicus [10]) was “Agonist”, the Postjunctional agonist potency [4] was 1.4 and the Ki [11] was 3.72 nM. For the same compound, the ED40 (Rattus norvegicus [5]) was 3.3 µg/kg, the ED25 (Rattus norvegicus [7]) was “Antagonist” and the DR2 (Rattus norvegicus [8]) was 0.0016 mg/kg.
`Cl.c1ccc(N2c3ccccc3CC2C2=NCCN2)cc1` (centres undefined) gave a Prejunctional agonist potency [1] of 0, a Prejunctional antagonist potency [2] of 0.5 and a Ki [3] of 3 nM. The ED40 (Rattus norvegicus [10]) was “Agonist”, the Postjunctional agonist potency [4] was 5.3 and the Ki [11] was 8.4 nM. The ED40 (Rattus norvegicus [5]) was 1.1 µg/kg, the ED25 (Rattus norvegicus [7]) was “Antagonist” and the DR2 (Rattus norvegicus [8]) was 0.0094 mg/kg.
